Data as given in ChEMBL document CHEMBL1221342, “Synthesis and in vitro antitumor activity of new 4,5-dihydropyrazole derivatives” (Bioorg Med Chem, 2010).

How the values were obtained:
[1] = system: NCI-H460; test: Cytotoxicity against human NCI-H460 cells after 72 hrs by SRB assay; format: functional, cell-based; conditions: NCI-H460, 72 h
Summary of the method: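 NCI-H460 (ATCC) cells seeded in 96-well plates in growth medium. Scalar drug concentrations added 24 h after plating, then 72 h exposure. Surviving cells stained with sulforhodamine B, OD read at 570 nm. IC50 (50% growth inhibition) fitted from dose–response curves. Mean ± SE of at least three independent experiments.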

[2] = Inhibition of tubulin polymerization
Summary of the method: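 Tubulin (3 mg/mL HTS) in G-PEM buffer plus 5% glycerol, prepared at 4 °C, incubated at 37 °C with or without compound. Polymerization followed by A340 over 60 min. Polymer taken as the AUC, with untreated control AUC set to 100%. IC50 derived by non-linear regression.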

With `COc1cc(C2=NN(C(=O)COC(C)=O)C(c3cc(OC)c(OC)c(OC)c3)C2)ccc1O` (centres undefined) the IC50 [1] was 4.5 µM.

For `COc1cc(C2CC(c3ccc(C)cc3)=NN2C(=O)CO)cc(OC)c1OC` (centres undefined), the IC50 [2] was 7.72 µM and the IC50 [1] was 0.69 µM.

In the case of `COc1cc(C2CC(c3cccc(Br)c3)=NN2C(=O)CO)cc(OC)c1OC` (centres undefined), the IC50 [1] is reported as 1.1 µM.

Work on `COc1cc(C2CC(c3ccc(N(C)C)cc3)=NN2C(=O)CO)cc(OC)c1OC` (centres undefined) yielded an IC50 [1] of 1.3 µM.

`CCN(CC)c1ccc(C2=NN(C(=O)CO)C(c3cc(OC)c(OC)c(OC)c3)C2)cc1` (centres undefined) showed an IC50 [2] of 6.14 µM and an IC50 [1] of 0.95 µM.

Work on `COc1cc(C2=NN(C(=O)CO)C(c3cc(OC)c(OC)c(OC)c3)C2)ccc1O` (centres undefined) yielded an IC50 [1] of 1.85 µM.

`COc1cc(C2=NNC(c3cccc(O)c3)C2)cc(OC)c1OC` (centres undefined) gave an IC50 [1] greater than 20 µM.

`COc1cccc(C2CC(c3cc(OC)c(OC)c(OC)c3)=NN2)c1` (centres undefined) showed an IC50 [1] of 11.6 µM.

For `COc1cc(C2CC(c3ccc(C)cc3)=NN2)cc(OC)c1OC` (centres undefined), the IC50 [2] was greater than 10 µM and the IC50 [1] was greater than 20 µM.

Work on `COc1cc(C2CC(c3ccc(F)cc3)=NN2)cc(OC)c1OC` (centres undefined) yielded an IC50 [1] greater than 20 µM.

With `COc1cc(C2CC(c3cccc(Br)c3)=NN2)cc(OC)c1OC` (centres undefined) the IC50 [1] was greater than 20 µM.

Compound `COc1cc(C2CC(c3ccc(Br)cc3)=NN2)cc(OC)c1OC` (centres undefined) has an IC50 [1] greater than 20 µM.

Compound `COc1cc(C2CC(c3cccc(O)c3)=NN2)cc(OC)c1OC` (centres undefined) has an IC50 [1] greater than 20 µM.

With `COc1cccc(C2=NNC(c3cc(OC)c(OC)c(OC)c3)C2)c1` (centres undefined) the IC50 [1] was greater than 20 µM.

With `COc1ccc(C2=NNC(c3cc(OC)c(OC)c(OC)c3)C2)cc1` (centres undefined) the IC50 [1] was greater than 20 µM.

Work on `COc1cc(C2CC(c3ccc(SC)cc3)=NN2)cc(OC)c1OC` (centres undefined) yielded an IC50 [1] greater than 20 µM.

Work on `COc1cc(C2CC(c3ccc(N(C)C)cc3)=NN2)cc(OC)c1OC` (centres undefined) yielded an IC50 [1] greater than 20 µM.

`CCN(CC)c1ccc(C2=NNC(c3cc(OC)c(OC)c(OC)c3)C2)cc1` (centres undefined) showed an IC50 [2] greater than 10 µM and an IC50 [1] greater than 20 µM.

Work on `COc1cc(C2=NNC(c3cc(OC)c(OC)c(OC)c3)C2)ccc1O` (centres undefined) yielded an IC50 [1] greater than 20 µM.

In the case of `COc1cc(C2=NN(C(C)=O)C(c3cccc(O)c3)C2)cc(OC)c1OC` (centres undefined), the IC50 [1] is reported as greater than 20 µM.

`COc1ccc(C2CC(c3cc(OC)c(OC)c(OC)c3)=NN2C(C)=O)cc1` (centres undefined) gave an IC50 [1] greater than 20 µM.

In the case of `COc1cc(C2=NN(C(C)=O)C(c3ccc(N(C)C)cc3)C2)cc(OC)c1OC` (centres undefined), the IC50 [1] is reported as greater than 20 µM.

`CCN(CC)c1ccc(C2CC(c3cc(OC)c(OC)c(OC)c3)=NN2C(C)=O)cc1` (centres undefined) showed an IC50 [1] of 13.8 µM.

Compound `COc1cc(C2CC(c3ccc(C)cc3)=NN2C(C)=O)cc(OC)c1OC` (centres undefined) has an IC50 [2] greater than 10 µM and an IC50 [1] of 1.3 µM.

`COc1cc(C2CC(c3ccc(F)cc3)=NN2C(C)=O)cc(OC)c1OC` (centres undefined) gave an IC50 [1] of 12 µM.

In the case of `COc1cc(C2CC(c3ccc(Cl)cc3)=NN2C(C)=O)cc(OC)c1OC` (centres undefined), the IC50 [1] is reported as 11.9 µM.

`COc1cc(C2CC(c3ccc(Br)cc3)=NN2C(C)=O)cc(OC)c1OC` (centres undefined) showed an IC50 [1] of 6 µM.

`COc1cccc(C2=NN(C(C)=O)C(c3cc(OC)c(OC)c(OC)c3)C2)c1` (centres undefined) gave an IC50 [1] greater than 20 µM.

In the case of `COc1ccc(C2=NN(C(C)=O)C(c3cc(OC)c(OC)c(OC)c3)C2)cc1` (centres undefined), the IC50 [1] is reported as greater than 20 µM.

`COc1cc(C2CC(c3ccc(SC)cc3)=NN2C(C)=O)cc(OC)c1OC` (centres undefined) showed an IC50 [1] of 8 µM.

Work on `COc1cc(C2CC(c3cccc(N)c3)=NN2C(C)=O)cc(OC)c1OC` (centres undefined) yielded an IC50 [2] greater than 10 µM and an IC50 [1] of 0.74 µM.

Compound `COc1cc(C2CC(c3ccc(N)cc3)=NN2C(C)=O)cc(OC)c1OC` (centres undefined) has an IC50 [2] of 10 µM and an IC50 [1] of 2.6 µM.

Compound `COc1cc(C2CC(c3ccc(C)cc3)=NN2C(=O)COC(C)=O)cc(OC)c1OC` (centres undefined) has an IC50 [1] of 3.3 µM.

In the case of `COc1cc(C2CC(c3cccc(Br)c3)=NN2C(=O)COC(C)=O)cc(OC)c1OC` (centres undefined), the IC50 [1] is reported as greater than 20 µM.

With `COc1cc(C2CC(c3ccc(N(C)C)cc3)=NN2C(=O)COC(C)=O)cc(OC)c1OC` (centres undefined) the IC50 [1] was greater than 20 µM.

Compound `CCN(CC)c1ccc(C2=NN(C(=O)COC(C)=O)C(c3cc(OC)c(OC)c(OC)c3)C2)cc1` (centres undefined) has an IC50 [1] of 5 µM.

For `COc1cccc(C2CC(c3cc(OC)c(OC)c(OC)c3)=NN2C(C)=O)c1` (centres undefined), the IC50 [1] was greater than 20 µM.
